Laboratory results taken from ChEMBL document CHEMBL4673173, “Cyrene(TM) is a green alternative to DMSO as a solvent for antibacterial drug discovery against ESKAPE pathogens” (RSC Med Chem, 2020).
≈ marks a conversion by molar mass, not a printed value. Structures can show the parent of a compound that is named as a salt. Calls of active or inactive are those of the source. The rule behind the calls is not given here. Bridge positions count the residues as written; N and C are the ends. Square brackets hold non-standard residues; d marks the D form. Peptide text beside a SMILES is read from it. * marks the point of attachment. X1 = CC[C@H](C)CCCCC(=O)*; Dab = NCC[C@H](N)C(=O)O

Assays:
Enterococcus faecalis [1] = conditions: ATCC 51299
Acinetobacter baumannii [2] = assay: Antibacterial activity against Acinetobacter baumannii ATCC 19606 using cyrene as solvent by broth microdilution method; type: functional; conditions: ATCC 19606 = CIP 70.34 = JCM 6841
Acinetobacter baumannii [3] = assay: Antibacterial activity against Acinetobacter baumannii ATCC 19606 using DMSO as solvent by broth microdilution method; type: functional; conditions: ATCC 19606 = CIP 70.34 = JCM 6841
Staphylococcus aureus [4] = conditions: ATCC 43300
Klebsiella pneumoniae [5] = assay: Antibacterial activity against Klebsiella pneumoniae ATCC 700603 using DMSO as solvent by broth microdilution method; type: functional
Pseudomonas aeruginosa [6] = assay: Antibacterial activity against Pseudomonas aeruginosa ATCC 27893 using DMSO as solvent by broth microdilution method; type: functional
Pseudomonas aeruginosa [7] = assay: Antibacterial activity against Pseudomonas aeruginosa ATCC 27893 using cyrene as solvent by broth microdilution method; type: functional
Escherichia coli [8] = assay: Antibacterial activity against Escherichia coli ATCC 25922 using DMSO as solvent by broth microdilution method; type: functional
Escherichia coli [9] = assay: Antibacterial activity against Escherichia coli ATCC 25922 using cyrene as solvent by broth microdilution method; type: functional
Enterococcus faecalis [10] = conditions: ATCC 51299; remark: listed apart in the source
Staphylococcus aureus [11] = conditions: ATCC 43300; remark: listed apart in the source
Klebsiella pneumoniae [12] = assay: Antibacterial activity against Klebsiella pneumoniae ATCC 700603 using cyrene as solvent by broth microdilution method; type: functional
Staphylococcus aureus [13] = assay: microbe, parasite or virus in culture; type: functional; conditions: ATCC 43300
Klebsiella pneumoniae [14] = conditions: 700603
Klebsiella pneumoniae [15] = conditions: 700603; remark: listed apart in the source
Staphylococcus aureus [16] = assay: microbe, parasite or virus in culture; type: functional; conditions: ATCC 43300; remark: listed apart in the source
Enterococcus faecalis [17] = assay: Antibacterial activity against Enterococcus faecalis ATCC 51299 by broth microdilution method; type: functional
Summary of the method: (§1)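 Antibiotics were dissolved as stock solutions in either DMSO or Cyrene™, neat or mixed with water, at 5–10 mM (stock). Each drug was tested in parallel with both vehicles. Growth inhibition was read as MIC80 […]. NA means no activity at the highest concentration tested.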

Klebsiella pneumoniae [18] = assay: Antibacterial activity against Klebsiella pneumoniae ATCC 700603 by broth microdilution method; type: functional
Summary of the method: as §1

Escherichia coli [19] = assay: Antibacterial activity against Escherichia coli ATCC 25922 by broth microdilution method; type: functional
Summary of the method: as §1

Acinetobacter baumannii [20] = assay: Antibacterial activity against Acinetobacter baumannii ATCC 19606 by broth microdilution method; type: functional, ATCC 19606 = CIP 70.34 = JCM 6841
Summary of the method: as §1

Staphylococcus aureus [21] = assay: Antibacterial activity against Staphylococcus aureus ATCC 43300 by broth microdilution method; type: functional
Summary of the method: as §1

Pseudomonas aeruginosa [22] = assay: Antibacterial activity against Pseudomonas aeruginosa […] by broth microdilution method; type: functional
Summary of the method: as §1

Enterococcus faecalis [23] = assay: microbe, parasite or virus in culture; type: functional; conditions: ATCC 51299
Enterococcus faecalis [24] = assay: microbe, parasite or virus in culture; type: functional; conditions: ATCC 51299; remark: listed apart in the source
Pseudomonas aeruginosa [25] = conditions: ATCC 27893
Escherichia coli [26] = conditions: ATCC 25922
Pseudomonas aeruginosa [27] = conditions: ATCC 27893; remark: listed apart in the source
Escherichia coli [28] = conditions: ATCC 25922; remark: listed apart in the source
Acinetobacter baumannii [29] = conditions: ATCC 19606 = CIP 70.34 = JCM 6841
Acinetobacter baumannii [30] = conditions: ATCC 19606 = CIP 70.34 = JCM 6841; remark: listed apart in the source

## CC[C@H](C)CCCCC(=O)N[C@@H](CCN)C(=O)N[C@H](C(=O)N[C@@H](CCN)C(=O)N[C@H]1CCNC(=O)[C@H]([C@@H](C)O)NC(=O)[C@H](CCN)NC(=O)[C@H](CCN)NC(=O)[C@H](CC(C)C)NC(=O)[C@@H](Cc2ccccc2)NC(=O)[C@H](CCN)NC1=O)[C@@H](C)O (X1-[Dab]T[Dab][Dab][Dab][dF]L[Dab][Dab]T; lactam 4-C)
Enterococcus faecalis [1]
  MIC80: inactive
Acinetobacter baumannii [2]
  MIC80: 1.6 µM (≈ 1.93 µg/mL)
Acinetobacter baumannii [3]
  MIC80: 1.6 µM (≈ 1.93 µg/mL)
Staphylococcus aureus [4]
  MIC80: inactive
Klebsiella pneumoniae [5]
  MIC80: 1.6 µM (≈ 1.93 µg/mL)
Pseudomonas aeruginosa [6]
  MIC80: 3.1 µM (≈ 3.73 µg/mL)
Pseudomonas aeruginosa [7]
  MIC80: 3.1 µM (≈ 3.73 µg/mL)
Escherichia coli [8]
  MIC80: 1.6 µM (≈ 1.93 µg/mL)
Escherichia coli [9]
  MIC80: 1.6 µM (≈ 1.93 µg/mL)
Enterococcus faecalis [10]
  MIC80: inactive
Staphylococcus aureus [11]
  MIC80: inactive
Klebsiella pneumoniae [12]
  MIC80: 1.6 µM (≈ 1.93 µg/mL)

## CN(C)[C@@H]1C(O)=C(C(N)=O)C(=O)[C@@]2(O)C(O)=C3C(=O)c4c(O)cccc4[C@@](C)(O)[C@H]3C[C@@H]12 [TETRACYCLINE]
Enterococcus faecalis [1]
  MIC80: inactive
Staphylococcus aureus [13]
  MIC80: 0.78 µM (≈ 0.347 µg/mL)
Acinetobacter baumannii [2]
  MIC80: 12.5 µM (≈ 5.56 µg/mL)
Acinetobacter baumannii [3]
  MIC80: 25 µM (≈ 11.1 µg/mL)
Pseudomonas aeruginosa [6]
  MIC80: 25 µM (≈ 11.1 µg/mL)
Pseudomonas aeruginosa [7]
  MIC80: 25 µM (≈ 11.1 µg/mL)
Klebsiella pneumoniae [14]
  MIC80: inactive
Klebsiella pneumoniae [15]
  MIC80: inactive
Escherichia coli [8]
  MIC80: 3.13 µM (≈ 1.39 µg/mL)
Escherichia coli [9]
  MIC80: 3.13 µM (≈ 1.39 µg/mL)
Enterococcus faecalis [10]
  MIC80: inactive
Staphylococcus aureus [16]
  MIC80: 0.78 µM (≈ 0.347 µg/mL)

## O=C1CC[C@H]2CO[C@@H]1O2
Enterococcus faecalis [17]
  MIC80: 4 %v/v
Klebsiella pneumoniae [18]
  MIC80: 8 %v/v
Escherichia coli [19]
  MIC80: 5 %v/v
Acinetobacter baumannii [20]
  MIC80: 8 %v/v
Staphylococcus aureus [21]
  MIC80: 8 %v/v
Pseudomonas aeruginosa [22]
  MIC80: 8 %v/v

## C[C@H]1COc2c(N3CCN(C)CC3)c(F)cc3c(=O)c(C(=O)O)cn1c23 [LEVOFLOXACIN]
Enterococcus faecalis [23]
  MIC80: 0.19 µM (≈ 0.0687 µg/mL)
Staphylococcus aureus [13]
  MIC80: 0.78 µM (≈ 0.282 µg/mL)
Acinetobacter baumannii [2]
  MIC80: 0.39 µM (≈ 0.141 µg/mL)
Acinetobacter baumannii [3]
  MIC80: 0.39 µM (≈ 0.141 µg/mL)
Klebsiella pneumoniae [5]
  MIC80: 0.78 µM (≈ 0.282 µg/mL)
Pseudomonas aeruginosa [6]
  MIC80: 1.6 µM (≈ 0.578 µg/mL)
Pseudomonas aeruginosa [7]
  MIC80: 1.6 µM (≈ 0.578 µg/mL)
Escherichia coli [8]
  MIC80: 0.019 µM (≈ 0.00687 µg/mL)
Escherichia coli [9]
  MIC80: 0.019 µM (≈ 0.00687 µg/mL)
Enterococcus faecalis [24]
  MIC80: 0.39 µM (≈ 0.141 µg/mL)
Klebsiella pneumoniae [12]
  MIC80: 0.78 µM (≈ 0.282 µg/mL)
Staphylococcus aureus [16]
  MIC80: 0.78 µM (≈ 0.282 µg/mL)

## C[S+](C)[O-] [DIMETHYL SULFOXIDE]
Enterococcus faecalis [17]
  MIC80: 8 %v/v
Klebsiella pneumoniae [18]
  MIC80: 16 %v/v
Escherichia coli [19]
  MIC80: 10 %v/v
Acinetobacter baumannii [20]
  MIC80: 16 %v/v
Staphylococcus aureus [21]
  MIC80: 16 %v/v
Pseudomonas aeruginosa [22]
  MIC80: 16 %v/v

## CC1(C)S[C@@H]2[C@H](NC(=O)Cc3ccccc3)C(=O)N2[C@H]1C(=O)O [PENICILLIN G SODIUM]
Enterococcus faecalis [1]
  MIC80: inactive
Pseudomonas aeruginosa [25]
  MIC80: inactive
Staphylococcus aureus [13]
  MIC80: 34 µM
Escherichia coli [26]
  MIC80: inactive
Klebsiella pneumoniae [14]
  MIC80: inactive
Pseudomonas aeruginosa [27]
  MIC80: inactive
Escherichia coli [28]
  MIC80: inactive
Klebsiella pneumoniae [15]
  MIC80: inactive
Acinetobacter baumannii [29]
  MIC80: inactive
Enterococcus faecalis [10]
  MIC80: inactive
Staphylococcus aureus [16]
  MIC80: 34 µM
Acinetobacter baumannii [30]
  MIC80: inactive

## O=C(O)c1cn(C2CC2)c2cc(N3CCNCC3)c(F)cc2c1=O [CIPROFLOXACIN HYDROCHLORIDE]
Enterococcus faecalis [23]
  MIC80: 0.39 µM
Staphylococcus aureus [13]
  MIC80: 1.6 µM
Acinetobacter baumannii [2]
  MIC80: 1.6 µM
Acinetobacter baumannii [3]
  MIC80: 1.6 µM
Klebsiella pneumoniae [5]
  MIC80: 0.39 µM
Pseudomonas aeruginosa [6]
  MIC80: 0.39 µM
Pseudomonas aeruginosa [7]
  MIC80: 0.39 µM
Enterococcus faecalis [24]
  MIC80: 0.39 µM
Klebsiella pneumoniae [12]
  MIC80: 0.39 µM
Staphylococcus aureus [16]
  MIC80: 1.6 µM

## NC[C@H]1O[C@H](O[C@H]2[C@H](O)[C@@H](O[C@H]3O[C@H](CO)[C@@H](O)[C@H](N)[C@H]3O)[C@H](N)C[C@@H]2N)[C@H](N)C[C@@H]1O [TOBRAMYCIN]
Enterococcus faecalis [1]
  MIC80: inactive
Acinetobacter baumannii [2]
  MIC80: 3.1 µM (≈ 1.45 µg/mL)
Acinetobacter baumannii [3]
  MIC80: 3.1 µM (≈ 1.45 µg/mL)
Staphylococcus aureus [4]
  MIC80: inactive
Klebsiella pneumoniae [5]
  MIC80: 13 µM (≈ 6.08 µg/mL)
Pseudomonas aeruginosa [6]
  MIC80: 1.6 µM (≈ 0.748 µg/mL)
Pseudomonas aeruginosa [7]
  MIC80: 1.6 µM (≈ 0.748 µg/mL)
Escherichia coli [8]
  MIC80: 0.78 µM (≈ 0.365 µg/mL)
Escherichia coli [9]
  MIC80: 0.78 µM (≈ 0.365 µg/mL)
Enterococcus faecalis [10]
  MIC80: inactive
Staphylococcus aureus [11]
  MIC80: inactive
Klebsiella pneumoniae [12]
  MIC80: 13 µM (≈ 6.08 µg/mL)

## CN[C@H](CC(C)C)C(=O)N[C@H]1C(=O)N[C@@H](CC(N)=O)C(=O)N[C@H]2C(=O)N[C@H]3C(=O)N[C@H](C(=O)N[C@H](C(=O)O)c4cc(O)cc(O)c4-c4cc3ccc4O)[C@H](O)c3ccc(c(Cl)c3)Oc3cc2cc(c3O[C@@H]2O[C@H](CO)[C@@H](O)[C@H](O)[C@H]2O[C@H]2C[C@](C)(N)[C@H](O)[C@H](C)O2)Oc2ccc(cc2Cl)[C@H]1O [VANCOMYCIN HYDROCHLORIDE]
Enterococcus faecalis [23]
  MIC80: 13 µM
Pseudomonas aeruginosa [25]
  MIC80: inactive
Staphylococcus aureus [13]
  MIC80: 0.39 µM
Escherichia coli [26]
  MIC80: inactive
Klebsiella pneumoniae [14]
  MIC80: inactive
Pseudomonas aeruginosa [27]
  MIC80: inactive
Escherichia coli [28]
  MIC80: inactive
Klebsiella pneumoniae [15]
  MIC80: inactive
Acinetobacter baumannii [29]
  MIC80: inactive
Enterococcus faecalis [24]
  MIC80: 13 µM
Staphylococcus aureus [16]
  MIC80: 0.39 µM
Acinetobacter baumannii [30]
  MIC80: inactive
